Laboratory results: PubChem BioAssay AID809 (SRMLSC, 2007)
Active and inactive are the calls of the source.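 How the source made its calls: active means EC50 for reversing nicotinamide-shortened yeast lifespan at or below a set limit; inactive means EC50 above that limit.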

Tested on: S. cerevisiae DeaD BB579, nicotinamide rescue growth, OD615 48 h
Assay: rescue of nicotinamide-suppressed growth of yeast BB579, dose response, yeast lifespan extension project, S. cerevisiae (AID 809)
Summary of the method: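 System – S. cerevisiae DeaD strain BB579 · Buffer or medium – CSMM-D glucose restrictive medium · Times – culture pre-incubation 4 h, then compound exposure 48 h, both 30 °C · Signal – OD615 absorbance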

Row | SMILES | EC50
1 | CCCC(=O)Nc1ccccc1Sc1ncnc2scc(-c3ccccc3)c12 | > 10 µM (inactive)
2 | Cc1ccc(S(=O)(=O)C(C#N)c2nc3ccccc3nc2N2CCCC2)cc1 (stereo not drawn) | > 10 µM (inactive)
3 | Cc1cc(C)nc(SCc2cc(=O)c(OC(=O)c3ccc(Br)o3)co2)n1 | 3.26 µM
4 | O=C(NCC1CCCO1)c1c(O)c2ccccc2[nH]c1=O (stereo not drawn) | > 10 µM (inactive)
5 | CC1Cc2ccccc2N1C(=O)Cn1cnc2ccccc2c1=O (stereo not drawn) | 3.18 µM
6 | COCCn1c(SCC(=O)Nc2ccc(C)cc2)nc2c(oc3ccccc32)c1=O | > 10 µM (inactive)
7 | Cc1cccc(N2C(=O)C(Oc3ccc(Cl)cc3Cl)C2C=O)c1C (stereo not drawn) | 6.52 µM
8 | CCc1ccc2nc(N3C(=O)C(O)=C(C(=O)c4ccco4)C3c3cccs3)sc2c1 (stereo not drawn) | 9.41 µM
9 | CCCCCSc1nc2c(c(=O)[nH]c(=O)n2C)n1C | > 10 µM (inactive)
10 | COc1cnc(-c2ccccn2)nc1Sc1cccc(Cl)c1 | 4.44 µM
11 | O=C(NC(=S)NNC(=O)c1ccc(Cl)cc1Cl)c1cccnc1 | 9.35 µM
12 | C/C(=N\NC(=O)c1ccccc1O)c1c(O)cc(C)oc1=O | 2.9 µM
13 | O=C1C(Cl)=C(Nc2ccccc2O)C(=O)N1CCc1ccccc1 | > 10 µM (inactive)
14 | CNC(=O)/C(C#N)=C/c1c(F)cccc1Cl | 7.85 µM
15 | C=CCN(CC=C)c1nc2ccccc2nc1C(C#N)C(=O)OC(C)C (stereo not drawn) | > 10 µM (inactive)
16 | O=C(Nc1cccc(Cl)c1)c1ccc2c(=O)n3c(nc2c1)CCCCC3 | 6.59 µM
17 | CN1C(=O)NC(c2ccc(O)cc2)C(C(=O)c2cccs2)C1(O)C(F)(F)F (stereo not drawn) | > 10 µM (inactive)
18 | O=C1CC(c2ccccc2)CC(O)=C1C=NCCN1CCOCC1 (stereo not drawn) | 6.42 µM
19 | Cc1cc(N2C(=O)CC(Cc3ccccc3)C2=O)no1 (stereo not drawn) | > 10 µM (inactive)
20 | CCOc1ccc(C2=NNC(c3cccs3)=Nc3ccc(OCC)cc32)cc1 | > 10 µM (inactive)
21 | Cc1ccc(C(=O)OC2=CC(=O)CC(C)(C)C2)cc1 | 2.94 µM
22 | O=C(Oc1ccc2c(c1)OCO2)C12CC3CC(CC(C3)C1)C2 | > 10 µM (inactive)
23 | CC1(C)CC(=O)C2=C(C1)OC1=C(C(=O)CC(C)(C)C1)C2c1ccc(O)cc1O | > 10 µM (inactive)
24 | CC(C)OCCCNS(=O)(=O)c1ccc2ccccc2c1 | > 10 µM (inactive)
25 | CCCn1c(C)cc(C(=O)COc2ncnc3sccc23)c1C | 5.05 µM
26 | CN1C(=O)C(C(=O)Nc2ccccc2F)c2ccccc21 (stereo not drawn) | 9.71 µM

Row | SMILES | EC50
27 | Cc1ncc(C23CC4CC(CC(C4)C2)C3)[nH]1 | > 10 µM (inactive)
28 | CC1CCCCC1NC(=O)/C(C#N)=C/c1ccccc1F (stereo not drawn) | 7.11 µM
29 | Cc1ccc2[nH]c(=O)c(CN(CCO)Cc3nnnn3CCc3ccccc3)cc2c1 | > 10 µM (inactive)
30 | CN(C)/C=C(/C(=O)c1ccc(Cl)cc1Cl)S(=O)(=O)c1ccccc1 | 5.3 µM
31 | COc1cc(OC)cc(-c2nc3ccccc3c(=O)n2OC(=O)c2ccc(C)c(C)c2)c1 | 8.74 µM
32 | CCCCOC(=O)n1c(=O)oc2cc(S(=O)(=O)N3CCCCC3)ccc21 | > 10 µM (inactive)
33 | CCCCCn1c(=O)c(C(=O)NCc2ccccn2)c(O)c2ccccc21 | > 10 µM (inactive)
34 | Cc1ccc2[nH]c3c(c2c1)CC/C(=C/c1ccccc1)C3=O | > 10 µM (inactive)
35 | O=C(CCc1ccccc1)NCCCN1CCOCC1 | > 10 µM (inactive)
36 | O=C(c1cnn2c(C(F)F)cc(C3CC3)nc12)N1CCCC1 | > 10 µM (inactive)
37 | COc1cccc(/C=C/C(=O)c2c(O)cc(C)oc2=O)c1O | > 10 µM (inactive)
38 | CCOc1ccc(N=Cc2c(O)c3ccccc3oc2=O)cc1 | > 10 µM (inactive)
39 | CC1(C)CC(=O)C(C(=O)Cc2ccccc2[N+](=O)[O-])C(=O)C1 | 4.3 µM
40 | CC[n+]1ccc(C[n+]2ccccc2)c2ccccc21 | > 10 µM (inactive)
41 | C/C(=N\NC(=O)c1ccccc1O)C1C(=O)c2ccccc2C1=O | < 0.078 µM
42 | O=Cc1cc2ccccc2nc1SCc1ccc(Cl)cc1 | 8.27 µM
43 | CCC(=O)N1CCN(CCN=CC2=C(O)CC(c3cccs3)CC2=O)CC1 (stereo not drawn) | 9.98 µM
44 | CC(=C1C(=O)c2ccccc2C1=O)N1CCN(C/C=C/c2ccccc2)CC1 | > 10 µM (inactive)
45 | Cc1cc(C(=O)CN2C(=O)NC(C)(CC(C)C)C2=O)c(C)n1-c1ccc2c(c1)OCO2 (stereo not drawn) | > 10 µM (inactive)
46 | CN(c1ccccc1)c1nc2ccsc2c(=O)s1 | > 10 µM (inactive)
47 | O=C(/C=C/c1ccccc1)C1C(=O)c2ccccc2C1=O | > 10 µM (inactive)
48 | Cc1n[nH]c(=O)n1-c1cccc(C(F)(F)F)c1 | > 10 µM (inactive)
49 | CCn1c(/N=C/c2ccccc2NS(=O)(=O)c2ccc(C)cc2)nc2ccccc21 | 3.3 µM
50 | CCn1ccc(C(=O)Nc2ccc(S(=O)(=O)Nc3ccccc3OC)cc2)n1 | > 10 µM (inactive)
51 | Cc1ccc(S(=O)(=O)Nc2ccccc2/C=N/c2nc3ccccc3n2C(C)C)cc1 | > 10 µM (inactive)
52 | CCOC(=O)CCS(=O)(=O)c1nc(-c2ccccc2)cc(C(F)(F)F)n1 | 1.13 µM

Row | SMILES | EC50
53 | CCCNC(=O)CCC(NS(=O)(=O)c1ccc(C)cc1)C(=O)NCCC (stereo not drawn) | > 10 µM (inactive)
54 | N#CSCC(=O)N1c2ccccc2CCc2ccccc21 | 8.69 µM
55 | CC(C)n1c(=O)c2c(O)cc(=O)oc2c2ccccc21 | 0.63 µM
56 | CCCn1[nH]cc(SC)c(=O)c1=O | 8.67 µM
57 | O=C(CCl)c1ccc(Cc2ncc(C(F)(F)F)cc2Cl)s1 | 3.83 µM
58 | O=c1cc(O)c2c(=O)n(-c3ccccc3)c3c(c2o1)CCCCC3 | 5.16 µM
59 | COc1ccc(N(C(=O)C(C)C)S(=O)(=O)c2ccc(Cl)cc2)cc1 | > 10 µM (inactive)
60 | COc1cccc(/C=C2\C(=O)N(c3cccc(C)c3)C(=O)c3ccccc32)c1 | > 10 µM (inactive)
61 | N=c1c2c(-c3ccccc3)c(-c3ccccc3)n(Cc3ccco3)c2ncn1CCCn1ccnc1 | 9.85 µM
62 | CN(C)/C=C(/C(=O)c1ccc(Cl)cc1Cl)S(=O)(=O)c1ccc(Cl)cc1 | 5.49 µM
63 | O=S(=O)(Nc1nc2ccccc2nc1Cl)c1ccc2ccccc2c1 | 7.25 µM
64 | Cc1cc2c(c(=O)n1CCc1ccccc1)C(c1ccco1)C(C#N)=C(N)O2 (stereo not drawn) | > 10 µM (inactive)
65 | COC(=O)C(=O)/C=C(\O)c1ccc(C)cc1 | 5.88 µM
66 | CCOC(=O)CS(=O)(=O)c1nc(-c2ccc(F)cc2)cc(C(F)(F)F)n1 | 5.71 µM
67 | CCCCCCC1C(C#N)=C(N)OC2=C1C(=O)CC(C)(C)C2 (stereo not drawn) | > 10 µM (inactive)
68 | O=C1NC(=O)N(CCC2=CCCCC2)C(=O)/C1=C\c1cccs1 | 7.01 µM
69 | CCn1c(=O)c2ccccc2n2c(SCC(=O)N3CCCc4ccccc43)nnc12 | > 10 µM (inactive)
70 | CN1C(=O)/C(=C/c2cccn2-c2ccc3ccccc3c2)C(=O)NC1=S | 5.73 µM
71 | CCN(CC)Cc1c(O)c(Cl)cc2c(C)c(C)c(=O)oc12 | > 10 µM (inactive)
72 | COc1ccc(-c2cc(C(F)(F)F)nc(S(C)(=O)=O)n2)cc1 | 6.1 µM
73 | COc1cc(/C=c2\sc3nc(-c4ccncc4)nn3c2=O)ccc1OC(C)=O | > 10 µM (inactive)
74 | CC(C)C(c1nnnn1Cc1ccccc1)N1CCN(Cc2ccc3c(c2)OCO3)CC1 (stereo not drawn) | > 10 µM (inactive)
75 | O=S1(=O)C=C(Sc2nnc(-c3ccccc3)o2)c2ccccc21 | 9.27 µM
76 | O=C1CC(c2ccccc2)CC(O)=C1C=NCCN1CCNCC1 (stereo not drawn) | > 10 µM (inactive)
77 | O=C(Cn1nc(Cl)nc1Cl)c1cc2ccccc2oc1=O | > 10 µM (inactive)
78 | O=C1NCC2=C1C(c1ccc(Br)cc1)Nc1ccccc1N2 (stereo not drawn) | 6.26 µM
